# From ChEMBL document CHEMBL1772954, “Antifungal, cytotoxic and SAR studies of a series of N-alkyl, N-aryl and N-alkylphenyl-1,4-pyrrolediones and related compounds” (Bioorg Med Chem, 2011)
# How the values were obtained:
# Format in all cases: functional
# [1] = system: Trichophyton mentagrophytes; test: Antifungal activity against Trichophyton mentagrophytes ATCC 9972
# Method in brief: (§1)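 Dermatophytes tested by CLSI M38-A2 microdilution in MOPS-buffered RPMI-1640 at pH 7.0. Inoculum 1-5 × 10^3 CFU/mL; compounds 250 to 0.24 µg/ml in twofold steps, final DMSO <1%. Incubated at 28 °C in a moist, dark chamber and read according to control growth. MIC is the lowest concentration with complete inhibition. MFC is the lowest concentration with no growth after duplicate subculture on SDA.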
# Aspergillus niger = test: Antifungal activity against Aspergillus niger ATCC 9029
# Method in brief: (§2)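 Broth microdilution per CLSI M38-A2 in RPMI-1640 with MOPS at pH 7.0. Inoculum 1-5 × 10^3 CFU/mL, with twofold compound dilutions spanning 250-0.24 µg/ml (final DMSO <1%). Plates incubated at 35 °C, moist and dark, and read when the control fungus had grown. MIC is total growth inhibition. MFC comes from subculturing clear wells in duplicate onto SDA.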
# Saccharomyces cerevisiae = test: Antifungal activity against Saccharomyces cerevisiae ATCC 9763
# Method in brief: (§3)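 CLSI M27-A3 broth microdilution in RPMI-1640 buffered to pH 7.0 with MOPS. Inoculum 1-5 × 10^3 CFU/mL. Compound twofold dilutions from 250 to 0.24 µg/ml, final DMSO <1%. Incubated at 35 °C in a moist, dark chamber and read at 48 h. MIC is the lowest concentration giving total growth inhibition. For MFC, 5 µL from clear wells was plated in duplicate on SDA; MFC is the lowest concentration with no growth.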
# Aspergillus fumigatus = test: Antifungal activity against Aspergillus fumigatus ATCC 26934; method in brief: as §2
# Candida albicans = test: Antifungal activity against Candida albicans ATCC 10213; method in brief: as §3
# Cryptococcus neoformans = test: Antifungal activity against Cryptococcus neoformans ATCC 32264; method in brief: as §3
# Nannizzia gypsea = test: Antifungal activity against Microsporum gypseum C 115 2000; method in brief: as §1
# Candida tropicalis = test: Antifungal activity against Candida tropicalis C 131 2000; method in brief: as §3
# Trichophyton rubrum = test: Antifungal activity against Trichophyton rubrum C 113 2000; method in brief: as §1
# Aspergillus flavus = test: Antifungal activity against Aspergillus flavus ATCC 9170; method in brief: as §2
Structure (SMILES),MIC [1] [µg/mL],MIC (Aspergillus niger) [µg/mL],MIC (Saccharomyces cerevisiae) [µg/mL],MIC (Aspergillus fumigatus) [µg/mL],MIC (Candida albicans) [µg/mL],MIC (Cryptococcus neoformans) [µg/mL],MIC (Nannizzia gypsea) [µg/mL],MIC (Candida tropicalis) [µg/mL],MIC (Trichophyton rubrum) [µg/mL],MIC (Aspergillus flavus) [µg/mL],MFC [1] [µg/mL],MFC (Aspergillus niger) [µg/mL],MFC (Saccharomyces cerevisiae) [µg/mL],MFC (Aspergillus fumigatus) [µg/mL],MFC (Candida albicans) [µg/mL],MFC (Cryptococcus neoformans) [µg/mL],MFC (Nannizzia gypsea) [µg/mL],MFC (Candida tropicalis) [µg/mL],MFC (Trichophyton rubrum) [µg/mL],MFC (Aspergillus flavus) [µg/mL]
CC1=C(C)C(=O)N(c2ccccc2)C1=O,125,> 250,> 250,> 250,> 250,125,250,> 250,62.5,> 250,250,> 250,> 250,> 250,> 250,250,> 250,> 250,125,> 250
O=C1C=CC(O)N1CCc1ccccc1 (stereo not given),31.2,> 250,250,> 250,62.5,62.5,62.5,250,62.5,> 250,62.5,> 250,> 250,> 250,125,> 250,125,> 250,125,> 250
CN(C/C=C/C#CC(C)(C)C)Cc1cccc2ccccc12 [TERBINAFINE],0.03,,,,,,0.03,,0.01,,0.06,,,,,,0.06,,0.03,
O=C(O)/C=C\C(=O)NCCCCc1ccccc1,> 250,> 250,> 250,> 250,,> 250,> 250,> 250,> 250,> 250,> 250,> 250,> 250,> 250,> 250,> 250,> 250,> 250,> 250,> 250

# More lines, main results first:
MIC [1] [µg/mL],MIC (Aspergillus niger) [µg/mL],MIC (Saccharomyces cerevisiae) [µg/mL],MIC (Aspergillus fumigatus) [µg/mL],MIC (Candida albicans) [µg/mL],MIC (Cryptococcus neoformans) [µg/mL],MIC (Nannizzia gypsea) [µg/mL],MIC (Candida tropicalis) [µg/mL],MIC (Trichophyton rubrum) [µg/mL],MIC (Aspergillus flavus) [µg/mL],Structure (SMILES),MFC [1] [µg/mL],MFC (Aspergillus niger) [µg/mL],MFC (Saccharomyces cerevisiae) [µg/mL],MFC (Aspergillus fumigatus) [µg/mL],MFC (Candida albicans) [µg/mL],MFC (Cryptococcus neoformans) [µg/mL],MFC (Nannizzia gypsea) [µg/mL],MFC (Candida tropicalis) [µg/mL],MFC (Trichophyton rubrum) [µg/mL],MFC (Aspergillus flavus) [µg/mL]
> 250,> 250,> 250,> 250,> 250,> 250,> 250,> 250,> 250,> 250,O=C1CCC(=O)N1CCc1ccccc1,> 250,> 250,> 250,> 250,> 250,> 250,> 250,> 250,> 250,> 250
> 250,> 250,> 250,> 250,> 250,> 250,> 250,> 250,> 250,> 250,O=C1C(c2ccccc2)=C(c2ccccc2)C(=O)N1CCCCc1ccccc1,> 250,> 250,> 250,> 250,> 250,> 250,> 250,> 250,> 250,> 250
125,> 250,> 250,> 250,> 250,> 250,250,> 250,125,> 250,CC1=C(C)C(=O)N(CCCCc2ccccc2)C1=O,> 250,> 250,> 250,> 250,> 250,> 250,> 250,> 250,250,> 250
> 250,> 250,> 250,> 250,> 250,> 250,> 250,> 250,> 250,> 250,O=C1C(c2ccccc2)=C(c2ccccc2)C(=O)N1CCCc1ccccc1,> 250,> 250,> 250,> 250,> 250,> 250,> 250,> 250,> 250,> 250
